Experimental data taken from ChEMBL document CHEMBL1143798, “Pyrimido[4,5-c]quinolin-1(2H)-ones as a novel class of antimitotic agents: Synthesis and in vitro cytotoxic activity” (Eur J Med Chem, 2007).

Tests used:
[1] = tested on: HT-1080; assay: Cytotoxicity against human HT1080 cells by MTT assay; format: functional, cell-based
Summary of the method: (§1)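 Cells grown in DMEM with 10% FBS and antibiotics at 37 °C, 5% CO2, seeded ~5000/well; compound in DMSO added after 24 h, 72 h exposure. MTT (1 mg/mL final, serum- and phenol-red-free DMEM) 4 h, formazan dissolved in 2-propanol, OD 550 nm (ref 690 nm). IC50 = concentration halving OD vs untreated; mean of three independent experiments with SD; doxorubicin positive control.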

[2] = tested on: HT-29; assay: Cytotoxicity against human HT29 cells by MTT assay; format: functional, cell-based; summary of the method: as §1
[3] = tested on: MDA-MB-231; assay: Cytotoxicity against human MDA-MB-231 cells by MTT assay; format: functional, cell-based; summary of the method: as §1
[4] = tested on: HT-1080; assay: Inhibition of tubulin polymerization in human HT1080 cells after 36 hrs by Western analysis; format: functional, cell-based
Summary of the method: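 Cells lysed in 20 mM Tris-HCl pH 6.8, 1 mM MgCl2, 2 mM EGTA, 0.5% NP-40 with protease/phosphatase inhibitors; spun 13,000 × g 10 min to separate soluble from polymerized tubulin pellet; fractions run on 10% SDS-PAGE, anti-α-tubulin Western blot.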

[5] = tested on: HT-1080; assay: Cell cycle arrest in human HT1080 cells by accumulation at G0/G1 phase at 5 uM after 36 hrs; format: functional
Summary of the method: (§2)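 HT-1080 fibrosarcoma cells exposed 36 h, then trypsinized, PBS-washed, fixed in 50% ethanol and stained with propidium iodide containing RNase; DNA content measured by flow cytometry and cell-cycle phase distribution (G0/G1, S, G2/M) determined from DNA histograms.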

[6] = tested on: HT-1080; assay: Cell cycle arrest in human HT1080 cells by accumulation at G2/M phase at 5 uM after 36 hrs; format: functional; summary of the method: as §2
[7] = tested on: HT-1080; assay: Induction of apoptosis in human HT1080 cells by flow cytometer; format: functional
Summary of the method: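 HT-1080 cells incubated 36 h, ethanol-fixed (50%) and stained with RNase-containing propidium iodide; apoptosis estimated by flow cytometry as sub-diploid peak in DNA-content histogram, expressed as percentage of total events collected.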

[8] = tested on: HT-1080; assay: Cell cycle arrest in human HT1080 cells by accumulation at S phase at 5 uM after 36 hrs; format: functional; summary of the method: as §2

Row | SMILES | IC50 [1] [µM] | IC50 [2] [µM] | IC50 [3] [µM] | Activity [4] | Activity [5] [%] | Activity [6] [%] | Activity [7] [%] | Activity [8] [%]
1 | Cc1nc2c(-c3ccc(Cl)cc3)nc3ccccc3c2c(=O)n1N | > 100 | > 100 | > 100 | – | – | – | – | –
2 | Cc1nc2c(-c3ccc(Br)cc3)nc3ccccc3c2c(=O)n1N | 44.8 | 77.8 | > 100 | – | – | – | – | –
3 | Nn1c(-c2ccccc2)nc2c(-c3ccc(Br)cc3)nc3ccccc3c2c1=O | 47.4 | 89.9 | > 100 | – | – | – | – | –
4 | Nn1c(-c2ccc(Cl)cc2)nc2c(-c3ccc(Br)cc3)nc3ccccc3c2c1=O | 10.8 | 23.2 | 34.2 | – | – | – | – | –
5 | COc1cccc2c1C(=O)c1c(O)c3c(c(O)c1C2=O)C[C@@](O)(C(=O)CO)C[C@@H]3O[C@H]1C[C@H](N)[C@H](O)[C@H](C)O1 [DOXORUBICIN] | 0.022 | 0.35 | 0.03 | – | – | – | – | –
6 | Nn1c(-c2ccc(Cl)cc2)nc2c(-c3ccc(Cl)cc3)nc3ccc(Cl)cc3c2c1=O | 1.23 | 1.97 | 1.82 | Dose-dependent effect | 57.25 | 31.49 | 7.62 | 11.26
7 | Nn1c(-c2ccc(Cl)cc2)nc2c(-c3ccc(Cl)cc3)nc3ccccc3c2c1=O | 6.84 | 18.1 | 55.3 | – | – | – | – | –
8 | Nn1c(-c2ccccc2)nc2c(-c3ccc(Cl)cc3)nc3ccccc3c2c1=O | 23 | > 100 | > 100 | – | – | – | – | –
9 | Nn1c(-c2ccc(Cl)cc2)nc2c(-c3ccc(Br)cc3)nc3ccc(Cl)cc3c2c1=O | 1.84 | 2.82 | 2.89 | – | 49.76 | 27.75 | 9.14 | 22.48
10 | Cc1nc2c(-c3ccc(Cl)cc3)nc3ccc(Cl)cc3c2c(=O)n1N | 34.3 | 52 | > 100 | – | – | – | – | –
11 | Nn1c(-c2ccccc2)nc2c(-c3ccc(Br)cc3)nc3ccc(Cl)cc3c2c1=O | 1.48 | 2.14 | 13.7 | – | 45.78 | 26.22 | 5.51 | 28
12 | Nn1c(-c2ccccc2)nc2c(-c3ccc(Cl)cc3)nc3ccc(Cl)cc3c2c1=O | 2.9 | 4.68 | 15.8 | – | 50.68 | 22.46 | 2.21 | 26.86
